Assay results taken from ChEMBL document CHEMBL3576868 (J Med Chem, 2015).
Residue numbers refer to the chain shown, from its start. The source made the active and inactive calls. The calls are words filed in the database; no cut-off is given here.

What was measured:
[1] = system: T1, Beta-hexosaminidase subunit alpha (Homo sapiens), P06865 [G269S]; experiment: Chaperoning efficacy at HexA alpha G269S mutant in ATSD patient fibroblasts assessed as maximum increase in enzyme activity using MUGS substrate incubated for 1 to 2 hrs by spectrofluorometry relative to pyrimethamine
T1 sequence (whole entry): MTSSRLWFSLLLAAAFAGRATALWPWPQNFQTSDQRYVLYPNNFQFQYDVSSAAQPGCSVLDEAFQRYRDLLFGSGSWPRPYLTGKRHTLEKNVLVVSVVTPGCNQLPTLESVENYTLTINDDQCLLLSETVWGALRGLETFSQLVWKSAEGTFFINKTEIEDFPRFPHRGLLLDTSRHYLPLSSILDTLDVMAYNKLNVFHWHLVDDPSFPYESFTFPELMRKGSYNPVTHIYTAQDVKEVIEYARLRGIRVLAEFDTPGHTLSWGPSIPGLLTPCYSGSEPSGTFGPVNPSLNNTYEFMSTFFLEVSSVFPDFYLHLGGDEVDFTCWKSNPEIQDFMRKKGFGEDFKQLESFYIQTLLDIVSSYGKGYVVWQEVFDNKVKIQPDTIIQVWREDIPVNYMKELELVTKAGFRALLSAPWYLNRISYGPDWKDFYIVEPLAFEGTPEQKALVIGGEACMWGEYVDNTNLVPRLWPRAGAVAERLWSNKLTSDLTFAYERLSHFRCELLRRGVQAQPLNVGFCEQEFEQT

[2] = Toxicity against ATSD patient fibroblasts assessed as reduction in beta-galactosidase activity at >200 uM; format: cell-based; conditions: human, fibroblast
[3] = target: T2, Dihydrofolate reductase (Homo sapiens) (UniProt P00374); experiment: Inhibition of human DHFR
T2 sequence (whole entry): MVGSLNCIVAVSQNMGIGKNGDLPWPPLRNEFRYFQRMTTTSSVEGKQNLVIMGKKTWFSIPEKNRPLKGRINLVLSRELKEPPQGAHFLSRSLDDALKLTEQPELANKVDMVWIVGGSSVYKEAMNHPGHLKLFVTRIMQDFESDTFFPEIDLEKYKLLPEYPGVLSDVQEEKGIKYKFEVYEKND

[4] = target: Beta-hexosaminidase subunit alpha (Homo sapiens, UniProt P06865, G269S); experiment: Inhibition of HexA alpha G269S mutant in ATSD patient fibroblasts using MUG substrate incubated for 1 to 2 hrs at pH 4.5 by spectrofluorometry
[5] = Toxicity against ATSD patient fibroblasts assessed as reduction in beta-galactosidase activity at >400 uM; format: cell-based; set-up: scale not given: the % may be the effect or the level left; conditions: human, fibroblast
[6] = system: T1, Beta-hexosaminidase subunit alpha (Homo sapiens), P06865 [G269S]; experiment: Chaperoning efficacy at HexA alpha G269S mutant in ATSD patient fibroblasts assessed as maximum increase in enzyme activity using MUGS substrate incubated for 1 to 2 hrs by spectrofluorometry relative to control
Summary of the method: (§1)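 G269S-homozygous ATSD patient fibroblasts plated at 70−90% confluence and treated 5 days with serially diluted compound in DMEM/10% FBS, DMSO held at 1%. After PBS washes, cells were lysed in McIlvaine buffer pH 4.5 with 0.4% Triton X-100 and 0.025% HSA at 4 °C for 30 min. Lysate was incubated with MUGS (1.6 mM) at 37 °C for 1−2 h and stopped with 0.1 M MAP pH 10.5. Fluorescence read at Ex 365/Em 450 nm. Activity expressed relative to mock (1% DMSO) cells; triplicates.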

[7] = target: T3, Beta-N-acetyl-D-hexosaminidase-A/B (Homo sapiens, UniProt P07686+P06865); experiment: Inhibition of human placental HexA using pNPGlcNAc substrate
T3 sequence (P07686 whole entry): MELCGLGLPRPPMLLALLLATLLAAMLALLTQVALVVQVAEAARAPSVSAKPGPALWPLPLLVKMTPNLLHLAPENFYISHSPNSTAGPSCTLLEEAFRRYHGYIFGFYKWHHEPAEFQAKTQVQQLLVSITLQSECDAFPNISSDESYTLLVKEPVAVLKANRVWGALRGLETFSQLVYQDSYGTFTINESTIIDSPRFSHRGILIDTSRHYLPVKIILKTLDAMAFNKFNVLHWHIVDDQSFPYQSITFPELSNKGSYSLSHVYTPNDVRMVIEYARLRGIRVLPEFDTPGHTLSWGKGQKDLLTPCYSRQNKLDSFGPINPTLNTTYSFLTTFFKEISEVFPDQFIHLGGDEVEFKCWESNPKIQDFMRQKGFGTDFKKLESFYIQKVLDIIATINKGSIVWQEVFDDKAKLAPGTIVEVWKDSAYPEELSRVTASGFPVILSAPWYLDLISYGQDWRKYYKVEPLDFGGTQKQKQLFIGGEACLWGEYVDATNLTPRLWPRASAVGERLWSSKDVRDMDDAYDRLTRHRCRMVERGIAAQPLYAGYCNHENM
T3 sequence (P06865 whole entry): T1 sequence (whole entry) with S269G

[8] = system: T1, Beta-hexosaminidase subunit alpha (Homo sapiens), P06865 [G269S]; experiment: Chaperoning efficacy at HexA alpha G269S mutant in ATSD patient fibroblasts assessed as drug level causing maximum increase in enzyme activity using MUGS substrate incubated for 1 to 2 hrs by spectrofluorometry relative to control; summary of the method: as §1
[9] = target: Signal transducer and activator of transcription 3 (Homo sapiens) (UniProt P40763); experiment: Inhibition of STAT3 phosphorylation at 100 uM
Signal transducer and activator of transcription 3 (Homo sapiens), sequence (P40763 whole entry): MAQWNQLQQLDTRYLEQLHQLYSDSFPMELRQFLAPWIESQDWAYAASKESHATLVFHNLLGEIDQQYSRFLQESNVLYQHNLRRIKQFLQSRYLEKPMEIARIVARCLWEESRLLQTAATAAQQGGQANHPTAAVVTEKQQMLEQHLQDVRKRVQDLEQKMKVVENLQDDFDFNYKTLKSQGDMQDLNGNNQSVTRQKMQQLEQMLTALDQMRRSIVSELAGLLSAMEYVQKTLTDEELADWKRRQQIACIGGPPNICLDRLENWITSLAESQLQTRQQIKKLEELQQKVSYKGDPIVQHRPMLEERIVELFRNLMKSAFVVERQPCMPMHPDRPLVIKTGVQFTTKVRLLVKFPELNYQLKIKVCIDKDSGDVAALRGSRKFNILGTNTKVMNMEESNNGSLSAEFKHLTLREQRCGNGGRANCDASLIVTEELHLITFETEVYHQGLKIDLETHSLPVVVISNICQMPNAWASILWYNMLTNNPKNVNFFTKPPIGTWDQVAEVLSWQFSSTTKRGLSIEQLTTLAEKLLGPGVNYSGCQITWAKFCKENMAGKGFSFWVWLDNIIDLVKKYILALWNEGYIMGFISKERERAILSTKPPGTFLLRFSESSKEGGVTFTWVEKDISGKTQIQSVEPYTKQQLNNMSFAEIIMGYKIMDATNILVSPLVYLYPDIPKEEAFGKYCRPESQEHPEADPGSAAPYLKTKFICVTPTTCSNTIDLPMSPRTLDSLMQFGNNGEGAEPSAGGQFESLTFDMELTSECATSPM

[10] = Toxicity against ATSD patient fibroblasts assessed as reduction in beta-galactosidase activity at; format: cell-based; conditions: human, fibroblast

SMILES	Activity [5]	fold change (FC) [6]	IC50 [7] [µM]	Activity [8] [µM]	also measured
CCc1nc(N)nc(N)c1-c1ccccc1	Non-toxic	2.7			Activity [1]: 30%; Activity [2]: Toxic; inhibition [3]: Active; IC50 [4]: 27 µM
CCc1nc(N)[nH]c(=O)c1-c1ccc(Cl)cc1			> 2100		
CCc1nc(N)ncc1-c1ccc(C(F)(F)F)cc1			> 400		
CCc1nc(N)nc(N)c1-c1cccc(C)c1	> 60%	2.9		100	Activity [1]: 30%
CCc1nc(N)nc(N)c1-c1ccc(Cl)cc1 [PYRIMETHAMINE]	> 60%	2.1		30	inhibition [9]: Active; inhibition [3]: Active; Activity [10]: Toxic
Cc1nc(N)nc(N)c1-c1ccc(Cl)cc1			> 560		
CCc1nc(N)nc(N)c1-c1cc(C)cc(C)c1	> 60%	2.5		100	Activity [1]: 30%
CCc1nc(N)nc(N)c1-c1ccc(C(F)(F)F)cc1	> 60%	2.2		30	Activity [10]: Toxic
CCc1nc(N)ncc1-c1ccc(Cl)cc1			> 400		
CCCc1nc(N)nc(N)c1-c1ccc(Cl)cc1		1.5			
CCCCc1nc(N)nc(N)c1-c1ccc(Cl)cc1			> 1400		
NCc1nc(N)nc(N)c1-c1ccc(Cl)cc1			180		
CCc1nc(N)nc(N)c1-c1ccc(C)cc1	> 60%	1.7	40	30	Activity [10]: Toxic
CCc1nc(N)nc(N)c1-c1ccccc1C	> 60%	2.3	43	100	Activity [1]: 30%
CC(C)c1nc(N)nc(N)c1-c1ccc(Cl)cc1			> 410		
CCc1ncncc1-c1ccc(C(F)(F)F)cc1			> 940		
CCc1nc(N)nc(N)c1-c1ccc(OC)cc1	> 60%	2	18	30	Activity [10]: Toxic
